Measurements from ChEMBL document CHEMBL3616369, “N-O-Isopropyl Sulfonamido-Based Hydroxamates as Matrix Metalloproteinase Inhibitors: Hit Selection and in Vivo Antiangiogenic Activity” (J Med Chem, 2015).
Blank lines part the entries; values can stand above or below the compound they belong to. Calls of active or inactive are those of the source. No cut-off for these calls is given here.

Columns and labels:
Interstitial collagenase = molecular target: T1, Interstitial collagenase (Homo sapiens, UniProt P03956); assay: Inhibition of recombinant human activated-MMP1 using Mca-Lys-Pro-Leu-Gly-Leu-Dap(Dnp)-Ala-Arg-NH2 as fluorogenic substrate incubated for 4 hrs followed by substrate addition measured every 10 secs for 20 mins by fluorometric assay
T1 sequence (P03956 whole entry): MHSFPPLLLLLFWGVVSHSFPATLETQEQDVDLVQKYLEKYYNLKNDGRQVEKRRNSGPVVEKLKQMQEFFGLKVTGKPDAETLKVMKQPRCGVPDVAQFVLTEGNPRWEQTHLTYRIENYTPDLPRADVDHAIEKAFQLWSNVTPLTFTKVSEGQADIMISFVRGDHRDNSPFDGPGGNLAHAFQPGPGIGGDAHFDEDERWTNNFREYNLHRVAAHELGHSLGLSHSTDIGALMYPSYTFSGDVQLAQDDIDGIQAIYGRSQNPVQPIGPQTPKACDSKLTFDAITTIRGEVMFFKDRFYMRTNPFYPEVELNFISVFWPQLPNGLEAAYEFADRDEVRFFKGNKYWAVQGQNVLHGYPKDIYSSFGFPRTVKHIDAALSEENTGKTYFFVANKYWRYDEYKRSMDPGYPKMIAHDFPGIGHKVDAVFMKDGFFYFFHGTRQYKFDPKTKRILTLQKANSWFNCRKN
How it was run: (§1)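 Recombinant human MMPs. Pro-forms activated with APMA: MMP-2 2 mM 1 h, MMP-9 1 mM 1 h, MMP-1 2 mM 2 h, MMP-13 1 mM 35 min, all 37 °C. MMP-3 activated with trypsin 4.4 µg/mL 30 min, then soybean trypsin inhibitor. Final enzyme 0.5 (MMP-2), 1.3 (MMP-9), 1.0 (MMP-14cd), 2.0 (MMP-1), 0.66 (MMP-13), 5 nM (MMP-3). Preincubated with inhibitor 4 h at 25 °C in Tris 50 mM pH 7.5, NaCl 150 mM, CaCl2 10 mM, Brij 35 0.05%, DMSO 1%. Substrate 2 µM final; fluorescence (ex 325/em 395 nm) every 10 s for 20 min. IC50 from vi/vo = 1/(1+[I]/IC50).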

[1] = molecular target: T2, Matrix metalloproteinase-9 (Homo sapiens, UniProt P14780); assay: Inhibition of recombinant human activated-MMP9 using Mca-Lys-Pro-Leu-Gly-Leu-Dap(Dnp)-Ala-Arg-NH2 as fluorogenic substrate incubated for 4 hrs followed by substrate addition measured every 10 secs for 20 mins by fluorometric assay; how it was run: as §1
[2] = molecular target: T3, 72 kDa type IV collagenase (Homo sapiens, UniProt P08253); assay: Inhibition of recombinant human activated-MMP2 using Mca-Lys-Pro-Leu-Gly-Leu-Dap(Dnp)-Ala-Arg-NH2 as fluorogenic substrate incubated for 4 hrs followed by substrate addition measured every 10 secs for 20 mins by fluorometric assay; how it was run: as §1
Target sequence in this assay (P08253 whole entry): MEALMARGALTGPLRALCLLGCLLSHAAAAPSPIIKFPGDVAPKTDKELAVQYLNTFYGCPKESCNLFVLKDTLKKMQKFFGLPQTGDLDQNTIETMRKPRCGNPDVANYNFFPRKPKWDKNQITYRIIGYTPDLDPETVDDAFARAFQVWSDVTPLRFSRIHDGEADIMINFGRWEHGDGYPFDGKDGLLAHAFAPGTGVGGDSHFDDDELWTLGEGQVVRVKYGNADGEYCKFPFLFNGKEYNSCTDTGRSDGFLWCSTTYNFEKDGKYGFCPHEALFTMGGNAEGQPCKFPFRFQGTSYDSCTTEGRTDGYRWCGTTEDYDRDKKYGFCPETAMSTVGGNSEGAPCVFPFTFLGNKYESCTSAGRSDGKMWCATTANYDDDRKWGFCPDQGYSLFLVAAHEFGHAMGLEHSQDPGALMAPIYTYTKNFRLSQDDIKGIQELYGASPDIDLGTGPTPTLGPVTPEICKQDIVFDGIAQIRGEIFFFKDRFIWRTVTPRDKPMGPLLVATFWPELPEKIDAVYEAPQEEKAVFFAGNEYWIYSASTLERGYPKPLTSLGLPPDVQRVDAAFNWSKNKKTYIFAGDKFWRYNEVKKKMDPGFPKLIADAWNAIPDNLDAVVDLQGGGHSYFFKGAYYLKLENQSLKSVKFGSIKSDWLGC

Stromelysin-1 = Stromelysin-1 (Homo sapiens, UniProt P08254); assay: Inhibition of recombinant human activated-MMP3 using Mca-Lys-Pro-Leu-Gly-Leu-Dap(Dnp)-Ala-Arg-NH2 as fluorogenic substrate incubated for 4 hrs followed by substrate addition measured every 10 secs for 20 mins by fluorometric assay; how it was run: as §1
[3] = Induction of apoptosis in human HUVEC assessed as cell viability at 0.001 to 10 uM after 18 hrs using Annexin-V and 7-amino-actinomycin-D staining by flow fluorocytometry analysis; assay type: cell-based; conditions: HUVEC cells, read-out: Activity
How it was run: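 HUVEC (1x10^5) plated in six-well plates, adhered overnight. Treated in growth medium with inhibitor (10 nM–10 µM) or hydrogen peroxide (100–200 µM) overnight. Stained 15 min at room temperature in the dark with FITC-Annexin V and 7-AAD in HEPES/NaCl/CaCl2 binding buffer pH 7.4. Analysed by flow cytometry.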

[4] = molecular target: T3, 72 kDa type IV collagenase; assay: Inhibition of MMP2 in HUVEC assessed as suppression of protein production at 10 uM after 24 hrs by Western blot analysis
How it was run: (§2)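 HUVEC (2x10^6) seeded, attached one day, starved 6 h in serum-free medium with 2% BSA. Pre-treated 3 h with 30 nM PMA, then exposed to inhibitor (10 µM) or DMSO vehicle for 24 h. Conditioned media and cell proteins collected. Equal protein on 10% SDS-PAGE, PVDF blot, milk block, anti-MMP-2, MMP-9 and β-actin antibodies, HRP/ECL detection.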
Target sequence in this assay (P08253 110-660 limits assumed): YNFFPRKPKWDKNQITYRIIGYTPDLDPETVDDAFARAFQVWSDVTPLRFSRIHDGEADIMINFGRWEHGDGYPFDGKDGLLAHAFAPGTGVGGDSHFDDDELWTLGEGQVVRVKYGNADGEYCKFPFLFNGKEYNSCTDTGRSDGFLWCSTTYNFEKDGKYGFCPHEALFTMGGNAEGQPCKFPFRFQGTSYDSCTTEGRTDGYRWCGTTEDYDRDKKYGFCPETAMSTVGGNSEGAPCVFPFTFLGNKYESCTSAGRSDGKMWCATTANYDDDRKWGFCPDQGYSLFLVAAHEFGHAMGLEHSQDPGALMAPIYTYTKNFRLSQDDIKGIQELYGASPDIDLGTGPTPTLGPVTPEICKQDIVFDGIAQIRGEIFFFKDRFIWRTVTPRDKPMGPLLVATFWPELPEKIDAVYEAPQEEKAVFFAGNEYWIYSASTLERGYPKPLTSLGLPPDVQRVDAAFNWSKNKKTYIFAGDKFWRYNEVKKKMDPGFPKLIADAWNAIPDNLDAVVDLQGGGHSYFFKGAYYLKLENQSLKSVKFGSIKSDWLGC

HUVEC [5] = assay: Inhibition of cell migration in human HUVEC after 6 hrs using modified Boyden chambers; assay type: functional, cell-based
How it was run: (§3)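 Modified Boyden chamber. HUVEC (5x10^4), PBS-washed, in serum-free medium with or without inhibitor in upper compartment; 10% FBS or serum-free medium below. 8 µm polycarbonate filters coated with collagen 50 µg/mL (migration, 6 h) or matrigel 1 mg/mL (invasion, overnight). Cells on lower surface ethanol-fixed, stained, counted blind in eight fields. Three experiments in duplicate; one-way ANOVA.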

Mus musculus [6] = assay: Antiangiogenic activity in ip dosed C57/BL6 mouse matrigel sponge assay model assessed as reduction of VEGF-A, TNFalpha and heparin-induced number of CD45-/CD31+ cells after 4 days by flow cytometry; assay type: functional, organism-based
How it was run: (§4)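 Matrigel (0.6 mL final) with VTH mix (VEGF-A 100 ng/mL, TNF-α 2 ng/mL, heparin 25 UI/mL), with or without inhibitor at 0.1-1-10 µM, injected s.c. into flanks of male C57/BL6 mice; some groups also given 0.1-1-10 µM i.p. at day 0; 8 mice/group. Plugs recovered after four days. Read-outs: hemoglobin by Drabkin reagent; collagenase IV digest, flow cytometry for CD31+ cells within CD45−CD3− gate. Mean ± SEM.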

HUVEC [7] = assay: Inhibition of cell migration in human HUVEC at 0.001 to 10 uM after 6 hrs using modified Boyden chambers; assay type: functional, cell-based; how it was run: as §3
HUVEC [8] = assay: Inhibition of FBS-induced cell morphogenesis in human HUVEC after 6 hrs by matrigel assay; assay type: functional, cell-based
How it was run: (§5)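 Matrigel (10 mg/mL) polymerized 1 h at 37 °C. HUVEC (50x10^4/well) in complete medium with 10% FBS, with or without inhibitor at various concentrations, layered on top. After 6 h, capillary-like organization imaged by inverted microscope; mesh number counted as tubulogenic efficiency.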

[9] = molecular target: T2, Matrix metalloproteinase-9; assay: Inhibition of MMP9 in HUVEC assessed as suppression of protein production at 10 uM after 24 hrs by Western blot analysis; how it was run: as §2
HUVEC [10] = assay: Inhibition of FBS-induced capillary-like network organization in human HUVEC at 0.001 to 10 uM after 6 hrs by matrigel assay; assay type: functional, cell-based; how it was run: as §5
[11] = molecular target: T3, 72 kDa type IV collagenase; assay: Inhibition of MMP2 in HUVEC assessed as suppression of protein release at 10 uM after 24 hrs by Western blot analysis; how it was run: as §2
Target sequence in this assay (P08253 110-660 limits assumed): as above

HUVEC [12] = assay: Inhibition of FBS-induced cell invasion in human HUVEC at 0.001 uM after overnight incubation using modified Boyden chambers; assay type: functional, cell-based; how it was run: as §3
Mus musculus [13] = species on record: Mus musculus; assay: Antiangiogenic activity in C57/BL6 mouse matrigel sponge assay model assessed as reduction of VEGF-A, TNFalpha and heparin-induced number of CD45-/CD31+ cells treated in plugs by flow cytometry; assay type: functional, organism-based; how it was run: as §4
Mus musculus [14] = assay: Antiangiogenic activity in C57/BL6 mouse matrigel sponge assay model assessed as reduction of VEGF-A, TNFalpha and heparin-induced hemoglobin content at 0.1 to 10 uM, sc; assay type: functional, organism-based; how it was run: as §4
[15] = molecular target: T3, 72 kDa type IV collagenase; assay: Inhibition of MMP2 gelatinase activity in human HUVEC at 0.001 uM by gel zymography
How it was run: (§6)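 Gelatin zymography on 10% polyacrylamide gels with 0.1% gelatin and SDS, samples unheated. Gels renatured 30 min at room temperature. Either untreated-HUVEC conditioned medium run and gel lane slices developed overnight at 37 °C in developing buffer containing inhibitor, or medium from inhibitor-treated HUVEC developed overnight without inhibitor. Coomassie stained; bands quantified by densitometry.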
Target sequence in this assay (P08253 110-660 limits assumed): as above

HUVEC [16] = assay: Inhibition of FBS-induced network efficiency of human HUVEC assessed as reduction of number of meshes at 0.001 to 10 uM after 6 hrs by matrigel assay; assay type: functional, cell-based; how it was run: as §5
HUVEC [17] = assay: Inhibition of PMA-stimulated MMP2 mRNA expression in human HUVEC after 24 hrs by QT-PCR analysis; assay type: functional, cell-based
How it was run: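 HUVEC starved, PMA pre-treated (30 nM, 3 h), then exposed to inhibitor for 24 h before RNA extraction. Real-time PCR with SYBR Green, 45 cycles (95 °C 10 s, 60 °C 15 s, 72 °C 15 s), with melting-curve check.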

[18] = molecular target: T3, 72 kDa type IV collagenase; assay: Inhibition of MMP2 gelatinase activity in human HUVEC by gel zymography; how it was run: as §6
Target sequence in this assay (P08253 110-660 limits assumed): as above

[19] = molecular target: T2, Matrix metalloproteinase-9; assay: Inhibition of MMP9 gelatinase activity in human HUVEC at 0.001 uM by gel zymography; how it was run: as §6
HUVEC [20] = assay: Inhibition of PMA-stimulated MMP2 protein expression in human HUVEC after 24 hrs by Western blot analysis relative to control; assay type: functional; how it was run: as §2
HUVEC [21] = assay: Cytotoxicity against human HUVEC assessed as reduction of cell growth at 0.001 to 10 uM after 24 to 96 hrs by MTT assay; assay type: cell-based; conditions: in the assay text read “0.01 to 10 uM” for “0.001 to 10 uM”
How it was run: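 HUVEC (passages 3–6) seeded at 1000/well in complete medium. After adhesion, fresh medium with or without inhibitor, 10 nM–10 µM. Incubated 24, 48, 72 and 96 h; MTT absorbance read at 570 nm.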

HUVEC [22] = assay: Inhibition of FBS-induced cell invasion in human HUVEC after overnight incubation using modified Boyden chambers; assay type: functional, cell-based; how it was run: as §3
[23] = molecular target: T2, Matrix metalloproteinase-9; assay: Inhibition of MMP9 gelatinase activity in human HUVEC by gel zymography; how it was run: as §6
[24] = molecular target: T2, Matrix metalloproteinase-9; assay: Inhibition of MMP9 in HUVEC assessed as suppression of protein release at 10 uM after 24 hrs by Western blot analysis; how it was run: as §2
[25] = molecular target: Matrix metalloproteinase-14 (Homo sapiens, UniProt P50281); assay: Inhibition of recombinant human catalytic domain MMP14 using Mca-Lys-Pro-Leu-Gly-Leu-Dap(Dnp)-Ala-Arg-NH2 as fluorogenic substrate incubated for 4 hrs followed by substrate addition measured every 10 secs for 20 mins by fluorometric assay; how it was run: as §1

Chain of Stromelysin-1 (P08254 whole entry): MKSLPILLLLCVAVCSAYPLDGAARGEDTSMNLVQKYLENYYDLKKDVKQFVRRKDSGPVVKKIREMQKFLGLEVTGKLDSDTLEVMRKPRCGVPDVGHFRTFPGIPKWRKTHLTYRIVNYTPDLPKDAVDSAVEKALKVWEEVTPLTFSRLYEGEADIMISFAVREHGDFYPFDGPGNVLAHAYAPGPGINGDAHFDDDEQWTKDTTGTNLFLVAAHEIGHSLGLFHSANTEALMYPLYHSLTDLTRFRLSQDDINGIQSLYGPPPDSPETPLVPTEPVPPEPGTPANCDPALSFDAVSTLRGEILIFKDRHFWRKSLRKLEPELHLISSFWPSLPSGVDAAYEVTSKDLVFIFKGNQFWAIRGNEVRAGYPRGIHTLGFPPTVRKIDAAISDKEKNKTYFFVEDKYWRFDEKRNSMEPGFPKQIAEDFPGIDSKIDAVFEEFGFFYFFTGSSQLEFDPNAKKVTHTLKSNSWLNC
T2 sequence (P14780 whole entry): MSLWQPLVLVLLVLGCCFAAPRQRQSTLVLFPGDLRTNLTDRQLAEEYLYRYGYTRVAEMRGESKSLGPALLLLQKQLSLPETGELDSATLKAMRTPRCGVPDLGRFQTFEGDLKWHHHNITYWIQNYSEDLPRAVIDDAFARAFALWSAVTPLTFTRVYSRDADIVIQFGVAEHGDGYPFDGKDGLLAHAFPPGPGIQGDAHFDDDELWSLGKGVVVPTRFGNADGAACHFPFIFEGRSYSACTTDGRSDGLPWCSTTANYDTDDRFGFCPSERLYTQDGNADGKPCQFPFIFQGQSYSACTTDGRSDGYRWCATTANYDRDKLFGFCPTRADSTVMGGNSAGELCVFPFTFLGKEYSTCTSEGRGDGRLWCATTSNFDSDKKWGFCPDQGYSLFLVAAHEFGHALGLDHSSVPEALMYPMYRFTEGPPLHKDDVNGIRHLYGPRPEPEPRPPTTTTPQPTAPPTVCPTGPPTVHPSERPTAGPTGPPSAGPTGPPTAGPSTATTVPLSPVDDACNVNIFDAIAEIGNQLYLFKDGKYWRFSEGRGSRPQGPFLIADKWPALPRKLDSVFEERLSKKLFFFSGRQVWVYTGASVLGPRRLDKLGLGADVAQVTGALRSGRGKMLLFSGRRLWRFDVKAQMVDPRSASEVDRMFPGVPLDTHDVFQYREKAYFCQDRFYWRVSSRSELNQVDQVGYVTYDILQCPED

SMILES: COc1ccc(-c2ccc(S(=O)(=O)N(OC(C)C)[C@H](CCN3C(=O)c4ccccc4C3=O)C(=O)NO)cc2)cc1
viability at 18 h, up to 10 µM [3]: 85% | inhibition [4]: Active | IC50 (Interstitial collagenase): 200 nM | inhibition (HUVEC [5]): Dose-dependent effect | inhibition (Mus musculus [6]): Dose-dependent effect | inhibition (HUVEC [7]): Active | inhibition (HUVEC [8]): Dose-dependent effect | inhibition [9]: Active | inhibition (HUVEC [10]): Active | inhibition [11]: Active | inhibition (HUVEC [12]): Active | IC50 [1]: 0.43 nM | inhibition (Mus musculus [13]): Dose-dependent effect | inhibition (Mus musculus [14]): Active | inhibition [15]: Active | IC50 (Stromelysin-1): 105 nM | inhibition (HUVEC [16]): Active | inhibition (HUVEC [17]): Active | inhibition [18]: Dose-dependent effect | inhibition [19]: Active | fold change (FC) (HUVEC [20]): 0.6 | Activity (HUVEC [21]): Non-toxic | inhibition (HUVEC [22]): Dose-dependent effect | inhibition [23]: Dose-dependent effect | inhibition [24]: Active

SMILES: COc1ccc(-c2ccc(S(=O)(=O)N(OC(C)C)[C@H](CCNC(=O)Cc3ccccc3)C(=O)NO)cc2)cc1
IC50 (Interstitial collagenase): 1400 nM | IC50 [25]: 25 nM | IC50 [1]: 2.9 nM | IC50 (Stromelysin-1): 36 nM

SMILES: CC(C)ON([C@H](CCNC(=O)Cc1ccccc1)C(=O)NO)S(=O)(=O)c1ccc(-c2ccccc2)cc1
IC50 (Interstitial collagenase): 1300 nM | IC50 [1]: 6.4 nM | IC50 [2]: 1.4 nM | IC50 (Stromelysin-1): 120 nM

Next, values leading:

IC50 (Interstitial collagenase): 780 nM | IC50 [1]: 9 nM | IC50 [2]: 1.5 nM | IC50 (Stromelysin-1): 450 nM
SMILES: CC(C)ON([C@H](CCNC(=O)c1ccccc1)C(=O)NO)S(=O)(=O)c1ccc(-c2ccccc2)cc1

IC50 (Interstitial collagenase): 320 nM | IC50 [1]: 8.6 nM | IC50 [2]: 1 nM | IC50 (Stromelysin-1): 71 nM
SMILES: CC(C)ON([C@H](CCNS(C)(=O)=O)C(=O)NO)S(=O)(=O)c1ccc(-c2ccccc2)cc1
